# Measurements pooled from the literature.
# Lines come from different studies, so protocols differ.
SMILES,system,conditions,quantity,value
CC(C)(O)c1ccccc1-c1ccc2[nH]c(/C=C/c3ccc(C(F)(F)F)cc3)nc2c1,"male human, plasma","oral, 15 mg, single dose, fasted, healthy volunteers",MRT,84 h
CC(C)Oc1cccc(-c2cnc(N3CCC(C(N)=O)CC3)s2)c1,"male Swiss mouse, plasma","oral, 30 mg/kg, 8 h, single dose",concentration,8.49 ng/mL
O=c1nc(N2CCN(CC3CCCCC3)CC2)sc2c([N+](=O)[O-])cc(C(F)(F)F)cc12,"CD-1 mouse, plasma","intravenous, 10 mg/kg, 4 h",concentration,139 ng/mL
CC(C)(C)c1ccc(O)c(CN(Cc2cc(C(C)(C)C)ccc2O)C2CCC(NC(N)=O)CC2)c1 (centres unmarked),"male C57BL/6 mouse, plasma","intraperitoneal, 5 mg/kg, single dose",half-life,2.4 h
O=C(O)C1CCN(c2ncc(-c3ccc4c(c3)OCCCO4)s2)CC1,"male Swiss mouse, plasma","oral, 30 mg/kg, 4 h, single dose",concentration,3890 ng/mL
CC(C)(Nc1nc(-c2ccccn2)nc2ccccc12)c1ccccn1,"female BALB/c mouse, plasma","oral, 50 mg/kg, 2 h",concentration,4230 ng/mL
c1cnc2ccc(Nc3nc(NC4CC4)c4nc[nH]c4n3)cc2c1,"human, plasma","oral, 100 mg/m², patients",MRT(0-t),8.1 h
CC(C)CN(C[C@@H](O)[C@H](Cc1ccccc1)NC(=O)O[C@H]1CO[C@H]2OCC[C@H]21)S(=O)(=O)c1ccc(N)cc1,"BALB/c mouse, brain","intravenous, 2.5 mg/kg, 6 h",concentration,1.36 ng/g
